One may read the IC50 as the concentration needed to halve the response being measured. Low values mean higher potency, high ones lower potency. One may read the GI50 as the concentration at which growth is held to half of that of the control.

The source of these data is ChEMBL document CHEMBL1828516, “Discovery of novel alkylated (bis)urea and (bis)thiourea polyamine analogues with potent antimalarial activities” (J Med Chem, 2011).

In data set [1] the test system is Plasmodium falciparum. Description: Antimalarial activity against […] Plasmodium falciparum HB3 infected in human erythrocytes after 96 hrs by SYBR Green I-based fluorescence assay. The format is functional, organism-based. The following applies: HB3, 96 h. In a few lines:
(§1)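 Ring-stage cultures synchronized with 10% D-sorbitol, grown in O+ human erythrocytes in RPMI-1640 with HEPES, hypoxanthine, glucose, gentamycin and Albumax II under 5% CO2/5% O2/90% N2 at 37°C. Compounds in DMSO (<0.013%), serially diluted, added at 1% parasitemia, 2% hematocrit. Static 96 h incubation, then SYBR Green I lysis buffer for 1 h in dark. Fluorescence at ex 485/em 538 nm.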

Data set [2] deals with Plasmodium falciparum. Description: Antimalarial activity against drug-sensitive Plasmodium falciparum 3D7 infected in human erythrocytes after 96 hrs by SYBR Green I-based fluorescence assay. It counts as functional, organism-based. To be noted: 3D7, 96 h. In a few lines: as §1
The test system of data set [3] is Plasmodium falciparum. Briefly: Antimalarial activity against antifolate-resistant Plasmodium falciparum W2 infected in human erythrocytes after 96 hrs by SYBR Green I-based fluorescence assay. It counts as functional, organism-based. To be noted: W2, 96 h. In a few lines: as §1
Data set [4] concerns Plasmodium falciparum. Briefly: Resistance ratio of IC50 for Plasmodium falciparum W2 to IC50 for Plasmodium falciparum 3D7. The format is functional. The procedure, abridged: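 Ratio of W2 IC50 to 3D7 IC50, both from the 96 h SYBR Green I fluorescence assay.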
Data set [5] relates to Plasmodium falciparum. Briefly: Antimalarial activity against Plasmodium falciparum assessed as inhibition of DNA replication at 2 times IC50 after 72 hrs by FITC-SYBR Green I-based flow cytometry. The format is functional, organism-based. (Flow cytometry measures light scatter and fluorescence of single cells or particles in a stream.)
In data set [6] the test system is Plasmodium falciparum. Description: Antimalarial activity against Plasmodium falciparum 3D7 infected in human erythrocytes assessed as decrease in parasitemia at 2 times IC50 after 72 hrs by giemsa staining method. The format is functional, organism-based. The procedure, abridged: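 P. falciparum 3D7 in O+ human erythrocytes, treated at 2xIC50 for 72 h. Parasitemia scored microscopically on Giemsa-stained smears, counting 100 parasites per slide 10x, alongside SYBR Green I DNA quantitation. Parasitemia compared at 0 h and 72 h. Three independent experiments in triplicate, mean ± S.E.; Student t-test, P<0.05.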

The subject of data set [7] is HepG2. Briefly: Cytotoxicity against human HepG2 cells after 48 hrs by lactate dehydrogenase assay. It counts as cell-based. The following applies: hepg2, 48 h. The procedure, abridged: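 HepG2 cells in DMEM with 10% heat-inactivated FBS, 37°C, 5% CO2. Cells pelleted at 250xg, supernatant LDH activity read colorimetrically as NADH at 450 nm after 30 min at room temperature. Duplicate, at least two biological repeats, mean ± S.E.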

Data set [8] is described as follows: Selectivity index, ratio of GI50 for human HepG2 cells to IC50 for Plasmodium falciparum 3D7. It counts as functional.
For data set [9], the system named is Plasmodium falciparum. Briefly: Antimalarial activity against Plasmodium falciparum assessed as increase in 1N ring or trophozoite stage parasites at 2 times IC50 after 72 hrs by FITC-SYBR Green I-based flow cytometry. The format is functional, organism-based.
Data set [10] relates to Plasmodium falciparum. Briefly: Antimalarial activity against Plasmodium falciparum assessed as reduction in 2N schizont stage parasites at 2 times IC50 after 72 hrs by FITC-SYBR Green I-based flow cytometry. The format is functional, organism-based.
Data set [11] has as its system Plasmodium falciparum. Briefly: Antimalarial activity against Plasmodium falciparum assessed as reduction in >2N schizont stage parasites at 2 times IC50 after 72 hrs by FITC-SYBR Green I-based flow cytometry. The format is functional, organism-based.

Activity calls are given as the source filed them. The calls are words filed in the database; no cut-off is given here.

As for `S=C(NCCCNCCCNCCCNC(=S)NCC(c1ccccc1)c1ccccc1)NCC(c1ccccc1)c1ccccc1`, the figures for the IC50 in data set [1] and in data set [2] were 715 nM and 1320 nM, respectively.
The corresponding values for `S=C(NCCCNCCCNCCCNC(=S)NC(c1ccccc1)c1ccccc1)NC(c1ccccc1)c1ccccc1` are 766 nM and 1080 nM.
In the case of `CC(=N)NCCCNCCCCNCCCNC(C)=N`, the figures for the half-inhibitory concentration (IC50) in data set [1] and in [2] were 14200 nM and 80000 nM, respectively.
`Cl.Cl.O=C(NCCCNCCCCCCCNCCCNC(=O)NCC(c1ccccc1)c1ccccc1)NCC(c1ccccc1)c1ccccc1`: the IC50 in [2] turned out to be 100 nM; in [3] it was 140 nM. Further, the “Ratio IC50” value in data set [4] amounted to 1.4. Besides, in data set [5], the “DNA replication inhibition (active/inactive)” value is “Active”. Besides, the outcome in data set [6], in [9], in data set [10] and in data set [11] was Active. Besides, the GI50 in data set [7] was found to be 33800 nM. The “Selectivity Index” value in data set [8] is listed as 338.
Take `Cl.Cl.O=C(NCCCNCCCCCCNCCCNC(=O)Nc1ccccc1)Nc1ccccc1`: the IC50 in data set [2] is 88 nM; in data set [3], 26 nM. Further, in data set [4], the “Ratio IC50” value amounted to 0.3. Also, the “DNA replication inhibition (active/inactive)” value in data set [5] is “Active”. Moreover, the result in data set [6], in [9], in data set [10] and in [11] was Active. Besides, in data set [7], growth was halved (GI50) at 619000 nM. Also, the “Selectivity Index” value in data set [8] amounted to 7038.
For `S=C(NCCCNCCCCCCNCCCNC(=S)NCC(c1ccccc1)c1ccccc1)NCC(c1ccccc1)c1ccccc1`, in data set [2], the IC50 was found to be 436 nM.
As to `O=C(NCCCNCCCCNCCCNC(=O)NCc1ccccc1)NCc1ccccc1`, the results for the 50% inhibitory concentration (IC50) in data set [1] and in [2] were > 1000 nM and 3480 nM, respectively.
Take `Cl.Cl.S=C(NCCCNCCCCCCCNCCCNC(=S)NCCC(c1ccccc1)c1ccccc1)NCCC(c1ccccc1)c1ccccc1`: the IC50 was 256 nM in [1], 253 nM in [2] and 147 nM in data set [3]. For the same compound, in data set [4], the “Ratio IC50” value turned out to be 0.58. Besides, the “DNA replication inhibition (active/inactive)” value in data set [5] is “Active”. For the same compound, the result in data set [6], in data set [9], in data set [10] and in data set [11] was Active. Also, the GI50 in data set [7] is 24500 nM. Also, in [8], the “Selectivity Index” value was found to be 97.
Turning to `O=C(NCCCNCCCCNCCCNC(=O)NCCC(c1ccccc1)c1ccccc1)NCCC(c1ccccc1)c1ccccc1`, the IC50 in [1] was determined as 517 nM; in data set [2] it was 657 nM.
Consider `CC(=N)NCCCNCCCNCCCNC(C)=N`, for which the IC50 amounted to 110000 nM in [1] and 147000 nM in data set [2].
Turning to `O=C(NCCCNCCCNCCCNC(=O)NCCC(c1ccccc1)c1ccccc1)NCCC(c1ccccc1)c1ccccc1`, the IC50 in [2] came out at 653 nM.
On to `S=C(NCCCNCCCCNCCCNC(=S)NCCC(c1ccccc1)c1ccccc1)NCCC(c1ccccc1)c1ccccc1`, for which the figures for the IC50 in [1] and in data set [2] were 1030 nM and 528 nM, respectively.
For the compound `Cl.Cl.S=C(NCCCNCCCCCCNCCCNC(=S)NCc1ccccc1)NCc1ccccc1`, the IC50 was found to be 106 nM in data set [2] and 198 nM in data set [3]. Moreover, the “Ratio IC50” value in data set [4] is 1.9. Further, the “DNA replication inhibition (active/inactive)” value in [5] is “Active”. The result in data set [6], in [9], in data set [10] and in data set [11] was Active. For the same compound, the GI50 in data set [7] is > 200000 nM. In addition, the “Selectivity Index” value in data set [8] was >1500.
Turning to `O=C(NCCCNCCCCNCCCNC(=O)NC(c1ccccc1)c1ccccc1)NC(c1ccccc1)c1ccccc1`, the IC50 in [2] was found to be 691 nM.
Turning to `Cl.Cl.O=C(NCCCNCCCCCCCNCCCNC(=O)NCCC(c1ccccc1)c1ccccc1)NCCC(c1ccccc1)c1ccccc1`, the values for the half-inhibitory concentration (IC50) in data set [1], in data set [2] and in [3] were 200 nM, 144 nM and 163 nM, respectively. Also, the “Ratio IC50” value in data set [4] is on record as 1.13. Further, the “DNA replication inhibition (active/inactive)” value in data set [5] was “Active”. Moreover, the result in data set [6], in data set [9], in data set [10] and in [11] was Active. Moreover, growth in [7] was halved (GI50) at 23900 nM. Further, the “Selectivity Index” value in data set [8] was determined as 166.
Turning to `O=C(NCCCNCCCCCCNCCCNC(=O)NCc1ccccc1)NCc1ccccc1`, half-maximal inhibition in data set [2] (IC50) required 339 nM.
`S=C(NCCCNCCCCCCNCCCNC(=S)Nc1ccccc1)Nc1ccccc1` displayed a concentration for half-maximal inhibition (IC50) in data set [2] of 846 nM.
On to `S=C(NCCCNCCCCNCCCNC(=S)NC(c1ccccc1)c1ccccc1)NC(c1ccccc1)c1ccccc1`, for which the IC50 is 317 nM in data set [1] and 433 nM in [2].
As to `S=C(NCCCNCCCCCCCNCCCNC(=S)NC(c1ccccc1)c1ccccc1)NC(c1ccccc1)c1ccccc1`, the IC50 in [1] was determined as 138 nM; in [2], 641 nM.
Regarding `CCNC(=S)NCCCNCCCCCCNCCCNC(=S)NCC`, the IC50 in data set [2] is 1350 nM.
Same read-out and setting: with `O=C(NCCCNCCCCNCCCNC(=O)NCC(c1ccccc1)c1ccccc1)NCC(c1ccccc1)c1ccccc1` the figure was 408 nM.
Consider `S=C(NCCCNCCCNCCCNC(=S)NCCC(c1ccccc1)c1ccccc1)NCCC(c1ccccc1)c1ccccc1`, for which the figures for the concentration for half-maximal inhibition (IC50) in [1] and in [2] were 1640 nM and 1430 nM, respectively.
Regarding `S=C(NCCCNCCCCNCCCNC(=S)NCC(c1ccccc1)c1ccccc1)NCC(c1ccccc1)c1ccccc1`, the results for the IC50 in data set [1], in [2] and in data set [3] were 170 nM, 329 nM and 200 nM, respectively. The “DNA replication inhibition (active/inactive)” value in [5] was “Active”. Further, the result in data set [6], in data set [9], in data set [10] and in [11] was Active. The compound also registered a GI50 in data set [7] of 18900 nM.
`Cl.Cl.O=C(NCCCNCCCCCCCNCCCNC(=O)NC(c1ccccc1)c1ccccc1)NC(c1ccccc1)c1ccccc1`: the IC50 was 131 nM in data set [2] and 221 nM in data set [3]. The “Ratio IC50” value in [4] was found to be 1.7. The “DNA replication inhibition (active/inactive)” value in [5] was “Active”. The result in data set [6], in [9], in data set [10] and in data set [11] was Active. The GI50 in data set [7] was > 200000 nM. Also, the “Selectivity Index” value in [8] is on record as >1500.
For `CCNC(=O)NCCCNCCCCCCNCCCNC(=O)NCC`, the IC50 in data set [2] was > 15000 nM.
As to `CCCNC(=S)NCCCNCCCCCCNCCCNC(=S)NCCC`, inhibition in data set [2] was half-maximal at 425 nM (IC50).
Take `Cl.Cl.S=C(NCCCNCCCCCCNCCCNC(=S)NC(c1ccccc1)c1ccccc1)NC(c1ccccc1)c1ccccc1`: the IC50 was found to be 211 nM in [2] and 256 nM in data set [3]. For the same compound, the “Ratio IC50” value in data set [4] was 1.2. The “DNA replication inhibition (active/inactive)” value in [5] was “Active”. For the same compound, the outcome in data set [6], in data set [9], in [10] and in [11] was Active. The concentration for 50% growth inhibition (GI50) in [7] was > 200000 nM. For the same compound, the “Selectivity Index” value in data set [8] is listed as >500.
With `CCCNC(=O)NCCCNCCCCCCNCCCNC(=O)NCCC`, the IC50 in data set [2] was determined as 14100 nM.
Turning to `S=C(NCCCNCCCCCCNCCCNC(=S)NCCC(c1ccccc1)c1ccccc1)NCCC(c1ccccc1)c1ccccc1`, the half-inhibitory concentration (IC50) in data set [2] was 310 nM.
In turn, `CC(=N)NCCCNCCCCCCCNCCCNC(C)=N` gave an IC50 in [1] of 70300 nM.
